Active and inactive are the calls of the source. The rule behind the calls is not given here.
Assays:
[1] = biological target: T1, GABA A receptor alpha-4/beta-3/gamma-2 (Homo sapiens, UniProt P18507+P28472+P48169); assay: Activity at alpha-4-beta-3-gamma-2 GABAA receptor expressed in Xenopus oocytes assessed as inhibition in GABA-induced current by voltage clamp assay; type: cell-based, Oocyte
In short: (§1)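 cRNA for alpha and beta3 subunits (0.0065 ng/nL) plus gamma2 (0.032 ng/nL) injected into Xenopus oocytes, 50 nL each, recorded after ≥36 h. Two-electrode voltage clamp at -60 mV, room temperature, in Xenopus Ringer's pH 7.4. Drug (final 0.1% DMSO) preapplied 30 s, then coapplied with GABA at about EC20 until peak. Current normalized to response without drug.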

[2] = biological target: T2, GABA-A receptor; alpha-1/beta-3/gamma-2 (Homo sapiens, UniProt P14867+P18507+P28472); assay: Activity at GABAA alpha-1-beta-3-gamma-2 receptor expressed in Xenopus oocytes assessed as inhibition of GABA-induced current by voltage clamp assay; type: cell-based, Oocyte; in short: as §1
T2 sequence (P14867 whole entry): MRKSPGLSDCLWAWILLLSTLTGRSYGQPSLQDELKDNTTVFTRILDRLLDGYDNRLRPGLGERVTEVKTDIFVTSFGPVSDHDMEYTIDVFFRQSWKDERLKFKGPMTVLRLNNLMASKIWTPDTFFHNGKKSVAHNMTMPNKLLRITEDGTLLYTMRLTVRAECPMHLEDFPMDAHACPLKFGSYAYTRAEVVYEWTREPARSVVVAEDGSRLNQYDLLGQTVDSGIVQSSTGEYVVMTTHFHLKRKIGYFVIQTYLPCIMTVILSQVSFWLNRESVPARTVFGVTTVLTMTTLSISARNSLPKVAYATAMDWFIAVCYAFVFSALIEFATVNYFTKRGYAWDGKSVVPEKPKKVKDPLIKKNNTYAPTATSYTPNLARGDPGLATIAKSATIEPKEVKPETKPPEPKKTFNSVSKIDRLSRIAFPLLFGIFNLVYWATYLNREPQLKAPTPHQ
T2 sequence (P18507 whole entry): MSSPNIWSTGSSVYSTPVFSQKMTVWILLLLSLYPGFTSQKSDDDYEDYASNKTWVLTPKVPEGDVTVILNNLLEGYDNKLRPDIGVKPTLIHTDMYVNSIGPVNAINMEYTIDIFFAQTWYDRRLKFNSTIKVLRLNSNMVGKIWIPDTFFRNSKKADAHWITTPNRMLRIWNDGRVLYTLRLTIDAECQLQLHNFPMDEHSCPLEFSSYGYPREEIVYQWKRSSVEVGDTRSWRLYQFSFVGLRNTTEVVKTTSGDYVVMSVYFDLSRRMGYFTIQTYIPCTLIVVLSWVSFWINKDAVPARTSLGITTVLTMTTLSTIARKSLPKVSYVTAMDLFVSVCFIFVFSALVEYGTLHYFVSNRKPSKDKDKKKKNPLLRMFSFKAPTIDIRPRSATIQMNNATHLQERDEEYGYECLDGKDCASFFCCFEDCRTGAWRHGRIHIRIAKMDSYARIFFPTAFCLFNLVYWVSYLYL
T2 sequence (P28472 whole entry): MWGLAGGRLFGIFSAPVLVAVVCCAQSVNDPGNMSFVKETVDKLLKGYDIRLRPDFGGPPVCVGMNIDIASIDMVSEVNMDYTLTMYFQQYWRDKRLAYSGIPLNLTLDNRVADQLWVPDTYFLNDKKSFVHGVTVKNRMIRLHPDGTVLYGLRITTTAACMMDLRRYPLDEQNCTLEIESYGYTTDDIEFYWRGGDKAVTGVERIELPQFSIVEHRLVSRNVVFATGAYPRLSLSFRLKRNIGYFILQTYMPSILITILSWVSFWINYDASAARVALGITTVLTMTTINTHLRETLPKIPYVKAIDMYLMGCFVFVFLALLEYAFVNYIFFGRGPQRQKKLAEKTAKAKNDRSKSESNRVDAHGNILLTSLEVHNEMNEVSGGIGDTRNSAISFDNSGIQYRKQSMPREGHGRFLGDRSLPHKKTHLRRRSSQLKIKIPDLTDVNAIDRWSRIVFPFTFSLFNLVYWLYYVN

[3] = biological target: T3, GABA-A receptor; alpha-6/beta-3/gamma-2 (Homo sapiens, UniProt P18507+P28472+Q16445); assay: Activity at alpha-6-beta-3-gamma-2 GABAA receptor expressed in Xenopus oocytes assessed as inhibition in GABA-induced current by voltage clamp assay; type: cell-based, Oocyte; in short: as §1
[4] = biological target: T4, GABA-A receptor; alpha-5/beta-3/gamma-2 (Homo sapiens, UniProt P18507+P28472+P31644); assay: Activity at alpha-5-beta-3-gamma-2 GABAA receptor expressed in Xenopus oocytes assessed as inhibition in GABA-induced current by voltage clamp assay; type: cell-based, Oocyte
T4 sequence (P18507 whole entry): T2 sequence (P18507 whole entry)
T4 sequence (P28472 whole entry): T2 sequence (P28472 whole entry)
T4 sequence (P31644 whole entry): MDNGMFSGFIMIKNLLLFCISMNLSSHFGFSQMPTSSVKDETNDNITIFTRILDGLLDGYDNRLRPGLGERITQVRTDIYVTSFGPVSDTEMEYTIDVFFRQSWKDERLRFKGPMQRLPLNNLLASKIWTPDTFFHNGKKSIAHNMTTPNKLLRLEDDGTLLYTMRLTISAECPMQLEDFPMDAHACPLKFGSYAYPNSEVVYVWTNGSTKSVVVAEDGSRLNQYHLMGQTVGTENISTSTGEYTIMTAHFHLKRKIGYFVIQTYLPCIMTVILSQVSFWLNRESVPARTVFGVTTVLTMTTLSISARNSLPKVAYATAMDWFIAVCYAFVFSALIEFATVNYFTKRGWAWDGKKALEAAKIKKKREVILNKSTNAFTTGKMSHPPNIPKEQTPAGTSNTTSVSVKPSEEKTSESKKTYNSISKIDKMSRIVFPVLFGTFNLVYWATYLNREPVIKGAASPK
In short: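 cRNA-injected Xenopus oocytes (α5, β3 transcripts 0.0065 ng/nL, γ2 0.032 ng/nL; 50 nL), defolliculated after ≥36 h; two-electrode voltage clamp at −60 mV, room temperature, in Xenopus Ringer's pH 7.4. Ligand (1 µM; 0.1% DMSO final) preapplied 30 s, then coapplied with GABA at EC20 until peak; current change versus GABA alone.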

[5] = biological target: T5, GABA-A receptor; alpha-2/beta-3/gamma-2 (Homo sapiens, UniProt P18507+P28472+P47869); assay: Activity at alpha-2-beta-3-gamma-2 GABAA receptor expressed in Xenopus oocytes assessed as inhibition in GABA-induced current by voltage clamp assay; type: cell-based, Oocyte; in short: as §1
T5 sequence (P18507 whole entry): T2 sequence (P18507 whole entry)
T5 sequence (P28472 whole entry): T2 sequence (P28472 whole entry)
T5 sequence (P47869 whole entry): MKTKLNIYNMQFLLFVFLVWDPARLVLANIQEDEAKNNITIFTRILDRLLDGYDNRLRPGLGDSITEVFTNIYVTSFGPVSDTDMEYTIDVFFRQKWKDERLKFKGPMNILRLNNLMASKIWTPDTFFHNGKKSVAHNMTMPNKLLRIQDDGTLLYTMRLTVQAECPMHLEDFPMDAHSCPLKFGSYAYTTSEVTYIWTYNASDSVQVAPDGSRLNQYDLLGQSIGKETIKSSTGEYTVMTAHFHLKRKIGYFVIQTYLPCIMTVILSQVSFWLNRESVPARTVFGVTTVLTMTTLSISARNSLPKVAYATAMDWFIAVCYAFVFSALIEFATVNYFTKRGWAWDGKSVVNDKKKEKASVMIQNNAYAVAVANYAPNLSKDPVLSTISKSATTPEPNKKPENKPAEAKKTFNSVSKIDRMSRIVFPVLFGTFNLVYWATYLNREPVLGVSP

[6] = Selectivity for GABAA alpha-5-beta-3-gamma-2 receptor over GABAA alpha-1-beta-3-gamma-2 receptor
[7] = biological target: T2, GABA-A receptor; alpha-1/beta-3/gamma-2; assay: Binding affinity to GABAA alpha-1-beta-3-gamma-2 receptor; type: protein-complex assay
[8] = Selectivity for GABAA alpha-5-beta-3-gamma-2 receptor over GABAA alpha-4-beta-3-gamma-2 receptor
[9] = biological target: T3, GABA-A receptor; alpha-6/beta-3/gamma-2; assay: Activity at GABAA alpha-6-beta-3-gamma-2 receptor expressed in Xenopus oocytes assessed as potentiation of GABA-induced chloride current at 1 uM; type: cell-based; conditions: Oocyte
[10] = biological target: GABA-A receptor; alpha-2/beta-3/gamma-2 (Homo sapiens) (UniProt P18507+P28472+P47869); assay: Activity at GABAA alpha-2-beta-3-gamma-2 receptor expressed in Xenopus oocytes assessed as potentiation of GABA-induced chloride current at 1 uM; type: cell-based; conditions: Oocyte
[11] = biological target: T1, GABA A receptor alpha-4/beta-3/gamma-2; assay: Binding affinity to GABAA alpha-4-beta-3-gamma-2 receptor; type: protein-complex assay
[12] = Selectivity for GABAA alpha-5-beta-3-gamma-2 receptor over GABAA alpha-2-beta-3-gamma-2 receptor
[13] = Selectivity for GABAA alpha-5-beta-3-gamma-2 receptor over GABAA alpha-3-beta-3-gamma-2 receptor
[14] = Selectivity for GABAA alpha-5-beta-3-gamma-2 receptor over GABAA alpha-6-beta-3-gamma-2 receptor
[15] = biological target: T3, GABA-A receptor; alpha-6/beta-3/gamma-2; assay: Binding affinity to GABAA alpha-6-beta-3-gamma-2 receptor; type: protein-complex assay
[16] = system: Mus musculus; assay: Anticonvulsant activity in C57BL/6J mouse assessed as inhibition of increase in excitatory tone in brain at 30 mg/kg, ip; type: functional, organism-based; parameters: dose 30 mg/kg
[17] = biological target: T1, GABA A receptor alpha-4/beta-3/gamma-2; assay: Activity at GABAA alpha-4-beta-3-gamma-2 receptor expressed in Xenopus oocytes assessed as potentiation of GABA-induced chloride current at 1 uM; type: cell-based; conditions: Oocyte
[18] = system: Mus musculus; assay: Inhibition of scopolamine-induced impairment of contextual memory in C57BL/6J mouse at 10 mg/kg, ip after 24 hrs; type: functional, organism-based; parameters: dose 10 mg/kg
In short: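 Male C57Bl/6 mice, 7–12 weeks old, given ip vehicle (0.9% saline with 2.5% encapsin), scopolamine 1.5 mg/kg, or scopolamine plus ligand. After 20 min: context exposure, then three 33 s tones (85 dB, 2.9 kHz), each ending with a 0.75 mA footshock. Freezing scored over 4 min in the same context 24 h later.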

[19] = biological target: T6, Gamma-aminobutyric acid receptor subunit alpha-3 (Homo sapiens, UniProt P18507+P28472+P34903); assay: Binding affinity to GABAA alpha-3-beta-3-gamma-2 receptor
T6 sequence (P34903 whole entry): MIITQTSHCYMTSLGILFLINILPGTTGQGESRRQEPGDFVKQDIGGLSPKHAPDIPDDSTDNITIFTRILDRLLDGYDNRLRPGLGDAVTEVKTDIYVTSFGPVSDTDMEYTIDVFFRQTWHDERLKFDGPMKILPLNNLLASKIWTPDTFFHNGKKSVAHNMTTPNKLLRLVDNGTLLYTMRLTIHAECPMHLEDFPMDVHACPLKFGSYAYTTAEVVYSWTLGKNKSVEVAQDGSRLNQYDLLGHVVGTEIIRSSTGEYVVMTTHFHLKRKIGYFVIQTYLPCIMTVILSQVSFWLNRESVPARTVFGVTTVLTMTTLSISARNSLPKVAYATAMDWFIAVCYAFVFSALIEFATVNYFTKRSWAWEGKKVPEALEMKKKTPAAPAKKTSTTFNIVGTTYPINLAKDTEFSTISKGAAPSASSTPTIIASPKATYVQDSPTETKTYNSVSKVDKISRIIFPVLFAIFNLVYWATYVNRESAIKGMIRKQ

[20] = biological target: T4, GABA-A receptor; alpha-5/beta-3/gamma-2; assay: Binding affinity to GABAA alpha-5-beta-3-gamma-2 receptor; type: protein-complex assay
[21] = biological target: T5, GABA-A receptor; alpha-2/beta-3/gamma-2; assay: Binding affinity to GABAA alpha-2-beta-3-gamma-2 receptor
[22] = system: Mus musculus; assay: Effect on spontaneous locomotor activity in C57BL/6J mouse at 30 mg/kg, ip by automated assessment; type: functional; conditions: route intraperitoneal
In short: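 Male C57Bl/6 mice given 30 mg/kg ip, compared with vehicle-injected mice. Spontaneous locomotor activity was recorded automatically over a 40 min observation period after injection.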

[23] = system: Mus musculus; assay: Impairment of contextual memory in C57BL/6J mouse at 30 mg/kg, ip; type: functional, organism-based; parameters: dose 30 mg/kg
In short: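 Male C57Bl/6 mice aged 7–12 weeks, given an ip injection in 0.9% saline containing 2.5% encapsin, 20 min before training. Training was 4 min in the chamber, then three 33 s tones (85 dB, 2.9 kHz), each ending in a 0.75 mA shock for 3 s, 1 min apart. Twenty-four hours later, freezing was scored during a 4 min context test without shock.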

T1 sequence (P48169 whole entry, one chain of several): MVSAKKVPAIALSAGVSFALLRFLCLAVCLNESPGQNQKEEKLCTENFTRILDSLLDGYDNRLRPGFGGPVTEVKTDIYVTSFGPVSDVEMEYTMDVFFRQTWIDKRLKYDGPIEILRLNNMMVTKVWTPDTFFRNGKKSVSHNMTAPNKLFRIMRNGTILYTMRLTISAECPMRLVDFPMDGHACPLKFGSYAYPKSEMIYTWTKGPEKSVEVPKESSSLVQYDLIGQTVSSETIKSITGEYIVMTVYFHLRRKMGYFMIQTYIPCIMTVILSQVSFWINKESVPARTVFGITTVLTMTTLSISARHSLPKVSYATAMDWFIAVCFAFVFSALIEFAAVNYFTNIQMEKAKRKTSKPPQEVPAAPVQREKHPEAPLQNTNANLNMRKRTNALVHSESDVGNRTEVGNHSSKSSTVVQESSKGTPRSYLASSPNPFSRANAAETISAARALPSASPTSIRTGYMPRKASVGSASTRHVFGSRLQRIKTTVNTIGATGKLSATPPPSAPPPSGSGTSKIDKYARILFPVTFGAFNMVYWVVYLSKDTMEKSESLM
T3 sequence (Q16445 whole entry, one chain of several): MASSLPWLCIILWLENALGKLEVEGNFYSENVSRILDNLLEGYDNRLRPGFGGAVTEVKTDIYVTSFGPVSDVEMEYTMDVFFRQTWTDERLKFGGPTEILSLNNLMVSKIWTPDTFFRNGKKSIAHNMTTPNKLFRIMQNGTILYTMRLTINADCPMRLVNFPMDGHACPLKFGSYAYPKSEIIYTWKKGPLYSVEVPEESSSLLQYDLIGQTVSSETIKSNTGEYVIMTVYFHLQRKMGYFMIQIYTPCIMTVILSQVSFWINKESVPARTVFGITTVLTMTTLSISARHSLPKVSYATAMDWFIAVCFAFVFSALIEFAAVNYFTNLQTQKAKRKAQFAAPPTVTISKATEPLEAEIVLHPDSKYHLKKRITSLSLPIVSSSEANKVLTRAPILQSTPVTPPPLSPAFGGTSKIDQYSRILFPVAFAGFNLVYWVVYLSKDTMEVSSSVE

C#Cc1ccc2c(c1)C(=O)N(C)Cc1c(C(=O)OC(C)(C)C)ncn1-2
EC50 [1]: 324000 nM
EC50 [2]: 74400 nM
EC50 [3]: 51700 nM
EC50 [4]: 9800 nM
EC50 [5]: 95500 nM

COCc1ncn2c1CN(C)C(=O)c1cc(Cl)ccc1-2
Selectivity ratio [6]: 20
Ki [7]: 920 nM
Activity [8]: 20
Activity [9]: 4%
Activity [10]: 4%
Ki [11]: > 300 nM
Selectivity ratio [12]: 20
Selectivity Index [13]: 20
Activity [14]: 20
Ki [15]: 9000 nM
Activity [16]: Active
Activity [17]: 4%
Activity [18]: Active

CN1CC2C(C(=O)OC(C)(C)C)=NCN2c2ccc(C#C[Si](C)(C)C)cc2C1=O (stereo unspecified)
Ki [19]: 255 nM
Ki [7]: 197 nM
Ki [11]: 2.61 nM
Ki [20]: 2.61 nM
Ki [15]: 58.6 nM
Ki [21]: 143 nM

C#Cc1ccc2c(c1)C(c1ccccc1)=N[C@H](C)c1c(C(=O)OCC)ncn1-2
Activity [22]: 1026
Activity [23]: Active
